From ChEMBL document CHEMBL1122698, “Selective delivery of cytotoxic compounds to cells by the LDL pathway” (1984)

Columns and labels:
Assay type in all cases: functional
Homo sapiens [1] = species on record: Homo sapiens; assay: The compound was tested for the toxicity of +r-LDL,measured by its ability to inhibit the growth of normal human fibroblasts or chinese hamster ovary (CHO) cells, at concentration 80 ug/mL
Summary of the method: (§1)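 SV-40-transformed human fibroblasts (SV-589) were seeded at 20 000/well and left 4 h. They were then exposed to compound-reconstituted LDL or reconstituted methylated LDL (Me-r-LDL, not recognised by LDL receptors). Doses are given as LDL protein concentration. On day 3 the wells were PBS-washed to remove dead cells, and adherent cells were fixed with 15% formalin for 15 min and stained with crystal violet. Growth was scored visually, with untreated controls scored 4.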

Homo sapiens [2] = species on record: Homo sapiens; assay: The compound was tested for the toxicity of +Me-r-LDL,measured by its ability to inhibit the growth of normal human fibroblasts or chinese hamster ovary (CHO) cells, at concentration 80 ug/mL; summary of the method: as §1
[3] = The compound was tested for the toxicity of mutant+r-LDL, measured by its ability to inhibit the growth of normal human fibroblasts or chinese hamster ovary (CHO) cells, at concentration 0.5 ug/mL
Summary of the method: (§2)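 Compound reconstituted into LDL (r-LDL) and added to cells; concentration given as LDL protein, roughly equal to compound concentration. Cells plated 20 000/well, left 4 h, then r-LDL added. On day 3, wells washed with PBS to remove dead cells; adherent cells fixed in 15% formalin 15 min, crystal violet stained, scored visually on a 0–6 growth scale (untreated control = 6).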

Homo sapiens [4] = species on record: Homo sapiens; assay: The compound was tested for the toxicity of normal +r-LDL, measured by its ability to inhibit the growth of normal human fibroblasts or chinese hamster ovary (CHO) cells, at concentration 0.5 ug/mL; summary of the method: as §2
Homo sapiens [5] = species on record: Homo sapiens; assay: (§3) The compound was tested for the toxicity of normal +r-LDL, measured by its ability to inhibit the growth of normal human fibroblasts or chinese hamster ovary (CHO) cells, at concentration 10 ug/mL; summary of the method: as §2
[6] = The compound was tested for the toxicity of mutant+r-LDL, measured by its ability to inhibit the growth of normal human fibroblasts or chinese hamster ovary (CHO) cells, at concentration 10 ug/mL; summary of the method: as §2
Homo sapiens [7] = species on record: Homo sapiens; assay: The compound was tested for the toxicity of normal +r-LDL, measured by its ability to inhibit the growth of normal human fibroblasts or chinese hamster ovary (CHO) cells, at concentration 80 ug/mL
Summary of the method: (§4)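 Normal human fibroblasts were seeded at 20 000/well and held 4 h before addition of compound-reconstituted LDL (r-LDL) or methylated r-LDL. Comparison cells with few LDL receptors were receptor-negative homozygous FH fibroblasts or V-79 CHO cells. Doses are given as LDL protein concentration. On day 3 the cells were PBS-washed, fixed with 15% formalin for 15 min and stained with crystal violet. Growth was scored visually from 0 to 6, with untreated controls at 6.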

Homo sapiens [8] = species on record: Homo sapiens; assay: as §3; summary of the method: as §4; remark: listed apart in the source
Homo sapiens [9] = species on record: Homo sapiens; assay: The compound was tested for the toxicity of normal +r-LDL, measured by its ability to inhibit the growth of normal human fibroblasts or chinese hamster ovary (CHO) cells, at concentration 20 ug/mL; summary of the method: as §4
[10] = The compound was tested for the toxicity of mutant+r-LDL, measured by its ability to inhibit the growth of normal human fibroblasts or chinese hamster ovary (CHO) cells, at concentration 20 ug/mL; summary of the method: as §4
Homo sapiens [11] = species on record: Homo sapiens; assay: The compound was tested for the toxicity of normal+r-LDL, measured by its ability to inhibit the growth of normal human fibroblasts or chinese hamster ovary (CHO) cells, at concentration 10 ug/mL; summary of the method: as §4
Homo sapiens [12] = species on record: Homo sapiens; assay: The compound was tested for the toxicity of normal+r-LDL, measured by its ability to inhibit the growth of normal human fibroblasts or chinese hamster ovary (CHO) cells, at concentration 2 ug/mL; summary of the method: as §4
[13] = The compound was tested for the toxicity of mutant+r-LDL, measured by its ability to inhibit the growth of normal human fibroblasts or chinese hamster ovary (CHO) cells, at concentration 2 ug/mL; summary of the method: as §4

`CCCCCCCC/C=C\CCCCCCCCC(=O)O[C@H]1CC[C@@]2(C)C(=CC[C@H]3[C@@H]4CC[C@H](C(C)CCCOC(=O)CCCc5ccc(N(CCCl)CCCl)cc5)C4CC[C@@H]32)C1` (stereo partly drawn) showed a Growth of cells (Homo sapiens [1]) of 4 and a Growth of cells (Homo sapiens [2]) of 4.

`CCCCCCCC/C=C\CCCCCCCCC(=O)O[C@H]1CC[C@@]2(C)C(=CC[C@H]3[C@@H]4CC[C@H](C(C)C(=O)N5CCOC(CCCCCCCCCCCC)C5)C4CC[C@@H]32)C1` (stereo partly drawn) showed a Growth of cells [3] of 6 and a Growth of cells (Homo sapiens [4]) of 6.

For `CCCCCCCC/C=C\CCCCCCCCC(=O)O[C@H]1CC[C@@]2(C)C(=CC[C@H]3[C@@H]4CC[C@H](C(C)COC(=O)N5CCOC(CCCCCCCCCCCC)C5)C4CC[C@@H]32)C1` (stereo partly drawn), the Growth of cells (Homo sapiens [5]) was 6 and the Growth of cells [6] was 6.

In the case of `CCCCCCCC/C=C\CCCCCCCCC(=O)O[C@H]1CC[C@@]2(C)C(=CC[C@H]3[C@@H]4CC[C@H](C(C)COC(=O)CCCc5ccc(N(CCCl)CCCl)cc5)C4CC[C@@H]32)C1` (stereo partly drawn), the Growth of cells (Homo sapiens [1]) is reported as 4, the Growth of cells (Homo sapiens [2]) is reported as 4 and the Growth of cells (Homo sapiens [7]) is reported as 6.

`CCCCCCCC/C=C\CCCCCCCCC(=O)O[C@H]1CC[C@@]2(C)C(=CC[C@H]3[C@@H]4CC[C@H](C(C)COC(=O)N(CCCl)CCCl)C4CC[C@@H]32)C1` (stereo partly drawn) showed a Growth of cells (Homo sapiens [8]) of 0 and a Growth of cells [6] of 6.

Molecule `CCCCCCCC/C=C\CCCCCCCCNC(=O)C(C)[C@H]1CC[C@@H]2C1CC[C@H]1[C@H]2CC=C2C[C@@H](OC(=O)CCCCCCCC/C=C\CCCCCCCC)CC[C@@]21C` (stereo partly drawn) has a Growth of cells (Homo sapiens [9]) of 6 and a Growth of cells [10] of 6.

`CCCCCCCC/C=C\CCCCCCCCC(=O)O[C@H]1CC[C@@]2(C)C(=CC[C@H]3[C@@H]4CC[C@H](C(C)COC(=O)NCCCCCCCCCCCC)C4CC[C@@H]32)C1` (stereo partly drawn) gave a Growth of cells (Homo sapiens [5]) of 6 and a Growth of cells [6] of 6.

In the case of `CCCCCCCC/C=C\CCCCCCCCN1CC(C)OC(C)C1` (stereo not drawn), the Growth of cells [3] is reported as 0 and the Growth of cells (Homo sapiens [4]) is reported as 0.

`CC(C)CCCC(C)C1CCC2C3CC=C4CC(OC(=O)Cc5ccc(N(CCCl)CCCl)cc5)CCC4(C)C3CCC12C` (stereo not drawn) gave a Growth of cells (Homo sapiens [9]) of 6 and a Growth of cells [10] of 6.

With `CC1=C(/C=C/C(C)=C/C=C/C(C)=C\CN2CCOCC2)C(C)(C)CCC1` the Growth of cells [3] was 0 and the Growth of cells (Homo sapiens [4]) was 0.

For `CCCCCCCC/C=C\CCCCCCCCOC(=O)N(CCCCCCCCCCCC)CC(F)(F)F`, the Growth of cells (Homo sapiens [8]) was 6 and the Growth of cells [6] was 6.

In the case of `CCCCCCCC/C=C\CCCCCCCCN1CCOCC1`, the Growth of cells [3] is reported as 1 and the Growth of cells (Homo sapiens [4]) is reported as 0.

`CCCCCCCC/C=C\CCCCCCCCOC(=O)N(CCCCCCCCCCCC)CC(F)F` showed a Growth of cells (Homo sapiens [5]) of 6 and a Growth of cells [6] of 6.

Molecule `CCCCCCCC/C=C\CCCCCCCCOC(=O)N1CCOC(CCCCCCCCCCCC)C1` (stereo not drawn) has a Growth of cells (Homo sapiens [5]) of 6 and a Growth of cells [6] of 6.

In the case of `CCCCCCCC/C=C\CCCCCCCCOC(=O)N(CCCl)CCCl`, the Growth of cells (Homo sapiens [11]) is reported as 0, the Growth of cells (Homo sapiens [12]) is reported as 2 and the Growth of cells [13] is reported as 5. The Growth of cells [6] was 0.
